proCasp7 act: procaspase-7 activators, primary screen, counter-screen for procaspase-3 activator project, biochemical, absorbance, HTS, human. Caspase-7 (Homo sapiens), P55210. recombinant procaspase-7, Ac-DEVD-pNA absorbance 405 nm; D23A/D198A/D206A triple mutant, cannot self-cleave; scale: DMSO 0, 5 µM enzyme 100. activation, % at 8.5 µM. hit rate 0.093% among 330,000. AID 463210, 2010;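 active = percent activation above the screen-wide mean plus 3 SD, cut at about 25% in these data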
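Detection: p-Nitroaniline absorbance at 405 nm, read at 0 and 120 min; system: Uncleavable procaspase-7 mutant enzyme; evaluation: % activation from two-timepoint absorbance difference, scaled to controls; times: 1 h enzyme–compound preincubation and 2 h substrate reaction, both 25 °C; buffer or medium: Zinc-free HEPES pH 7.4 with 300 mM NaCl, 0.01% Triton X-100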
Apaf1 inhib: inhibitors of human Apaf-1 apoptosome, primary screen, biochemical, DEVD-Rh110 fluorescence, uHTS; Apoptotic protease-activating factor 1 (Homo sapiens), O14727; reconstituted apoptosome caspase-3 activity; inhibition, % at 20 µM; hit rate 0.71% among 330,000; AID 489030, 2010; active = inhibition of at least 40% at 20 µM;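 also: plate controls were DMSO wells for no effect and DEVD-CHO caspase inhibitor wells for full effect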
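Material: biochemical Apaf-1 apoptosome reconstitution. Medium: Hepes buffer, pH 7.5. Also added: cytochrome c activation, bis-DEVD rhodamine 110 substrate. Timing: 30 min compound preincubation, 50 min activation, room temperature. Measured by: rhodamine 110 fluorescence at Ex 480/Em 540 nm.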
GSTO1 inh: inhibitors of recombinant GSTO1, primary screen, counter-screen for RBBP9 inhibitor project, biochemical, fluorescence polarization | Glutathione S-transferase omega-1 (Homo sapiens), P78417 | activity-based probe fluorescence polarization | inhibition, % at 5.96 µM | hit rate 1.1% among 300,000 | AID 1974, 2009;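 active = inhibition above the campaign mean inhibition plus 3 SD, cut at about 35% in these data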;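 also: 0% = GSTO1-1 with DMSO and 100% = wells lacking GSTO1-1 enzyme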
proCasp3 act: activators of human procaspase-3 D3A mutant, primary screen, biochemical, absorbance, PC-3 D3A mutant, single concentration | recombinant procaspase-3 D3A, Ac-DEVD-pNA absorbance 405 nm | Caspase-3 (Homo sapiens), P42574 | activation, % at 8.5 µM | hit rate 0.11% among 330,000;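 active = activation above the mean of all tested compounds plus 3 SD, cut at about 21% in these data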;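 also: 0% = DMSO alone and 100% = DMSO wells spiked with extra 5 µM PC-3 D3A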
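System: Procaspase-3 D3A mutant. Medium: Zinc-free 300 mM NaCl, 50 mM HEPES, 0.01% Triton X-100. Schedule: 1 h preincubation plus 2 h reaction at 25 °C. Measured by: 405 nm absorbance of p-nitroaniline, reads at 0 and 120 min. Read-out: percent activation relative to control range.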
ZTA DNA inh: ZTA (EBV) inhibition in EBNA-1 counter-screen; inhibition, % at 11 µM; ZTA-DNA binding, fluorescence polarization; hit rate 0.15% among 320,000; P03206; in the data active = inhibition above about 33%
EBNA-1 inhibitor: EBNA-1 DNA-binding inhibitors, primary screen, biochemical, fluorescence polarization. inhibition, % at 14.8 µM. hit rate 0.34% among 300,000; in the data active = inhibition above about 28%
Numbers without * were called inactive; / = not tested or not shown. An excerpt weighted towards active compounds, which were near 1.8% of everything screened.

SMILES | proCasp7 act | Apaf1 inhib | GSTO1 inh | proCasp3 act | ZTA DNA inh | EBNA-1 inhibitor
CCN(CC(=O)Nc1c(F)cccc1F)C(=O)Cc1ccc(S(=O)(=O)N2CCOCC2)s1 | / | 17 | / | / | / | /
CCc1ccc(S(=O)(=O)/N=C2\C=CC(=O)c3ccccc32)cc1 | 0 | 55* | 67* | 3 | -7 | -5
O=C(CSc1ccc(F)cc1)NCC1(N2CCOCC2)CCCCC1 | -7 | 26 | -1 | -5 | 2 | -4
O=C(N/N=C/c1cccc(C(F)(F)F)c1)c1cc2c(s1)-c1ccccc1CC2 | -18 | 17 | 5 | 3 | 15 | -8
CC(=O)c1cccc(CN2CCc3ccc(NC(=O)C4CCCO4)cc3C2)c1 (configuration not stated) | 14 | 10 | 2 | -3 | -7 | 1
CCOC(=O)C(C)(C)N(Cc1cccc(C)c1)S(=O)(=O)c1ccc(Cl)c([N+](=O)[O-])c1 | 2 | 15 | 61* | -2 | -12 | 11
Cc1ccc(NC(=O)c2ccc3c(c2)CCN3S(C)(=O)=O)c(C)c1 | -10 | 1 | -2 | 8 | -14 | -4
Cc1ccc(C(=O)CSc2nnc(CNc3nc(-c4ccccc4)cs3)n2C)cc1 | 2 | 25 | 37* | 3 | -24 | 13
CCN(CC(=O)Nc1c(F)cccc1F)C(=O)C1COc2ccccc2O1 (configuration not stated) | -1 | 0 | / | 0 | -1 | /
O=C(c1c[nH]c2ccc(S(=O)(=O)N3CCOCC3)cc2c1=O)N1CCCC1 | -4 | -9 | 6 | 6 | -22 | 6
Cc1nc(C)n(C(C)CNS(=O)(=O)c2ccc(C)c(C)c2)n1 (configuration not stated) | -1 | 0 | 4 | 1 | 4 | -3
O=C(CSc1nnc(-c2ccc(OC(F)F)cc2)o1)NCc1cccs1 | 3 | 5 | 6 | 3 | 78* | 147*
CCN1CCN(Cc2ccc(NC(=O)c3cc(NC(=O)c4cncc(-c5ccc(C#N)cc5)c4)cc(OC)c3)cc2C(F)(F)F)CC1 | -6 | 54* | -37 | 6 | -6 | -11
O=C(O)c1ccc2nc(-c3ccco3)c(-c3ccco3)nc2c1 | / | 62* | / | / | / | /
O=C(O)c1ccc2c(c1)C(=O)/C(=C/c1ccccc1)C2=O | -2 | 37 | 56* | -7 | 11 | -2
CCNc1ccc(Br)cc(C(=O)/C=C/c2c(Cl)cccc2Cl)c1=O | -6 | 33 | 37* | 0 | -4 | -1
CCc1ccc(C(=O)C(C)OC(=O)Cc2n[nH]c(=O)c3ccccc23)cc1 (configuration not stated) | -2 | 15 | -3 | 5 | -5 | -2
COc1ccc(S(=O)(=O)N(CC(=O)NC2CCCCC2)c2ccc(F)cc2)cc1 | 3 | 21 | 2 | -4 | -2 | 3
CC1CCN(C(=O)CSc2nc3c(c(=O)n2C)SC(C)C3)CC1 (configuration not stated) | 2 | 2 | 1 | -10 | 10 | 7
CCc1ccc(CNc2ccc3c(c2)ncn3CC)cc1 | -4 | 9 | 4 | 1 | 15 | 10
ClCC1=Nc2cccc3cccc(c23)N1 | -3 | -25 | 55* | -7 | 3 | 3
CCCOc1cccc(C(=O)NCCNC(=O)c2cnccn2)c1 | 5 | 1 | -1 | -5 | 3 | -9
Oc1ccc(N=C/C=C/c2cccc(Br)c2)cc1-c1nc2ccccc2s1 | -3 | 5 | 35* | 3 | -29 | -1
COCCNC(=O)CN1C(=O)NC2(CCCc3cc(OC)ccc32)C1=O (configuration not stated) | -6 | -1 | 7 | 11 | 12 | 11
O=C(Cn1nnc(-c2ccccc2NC(=O)c2ccccc2F)n1)NCc1ccco1 | 5 | -2 | -11 | -2 | 16 | 14
SMILES | proCasp7 act | Apaf1 inhib | GSTO1 inh | proCasp3 act | ZTA DNA inh | EBNA-1 inhibitor
Cc1csc(N/N=C/c2ccc(O)c([N+](=O)[O-])c2)n1 | -20 | 10 | 84* | -14 | -1 | 1
O=C(CSc1nnnn1-c1ccccc1)Nc1ccc(Cl)cn1 | 3 | 8 | -2 | 1 | -4 | -9
Cc1ccc(OC(=O)NC2CCS(=O)(=O)C2)cc1C (configuration not stated) | 3 | -13 | -2 | -2 | -3 | 16
CSc1ccc(-c2sc(Nc3cccc4ccccc34)n[n+]2-c2ccccc2)cc1 | -19 | 5 | 37* | -1 | 8 | 15
O=C(NCc1ccccn1)c1ccc(NS(=O)(=O)c2ccccc2)cc1 | 7 | -6 | 3 | 7 | -6 | 2
O=C(O)c1cccc(Sc2cc(Cl)ccc2C(=O)O)c1 | -3 | 13 | / | -3 | -16 | /
O=C(COc1ccc(Cl)cc1)NC1=NN(c2ccccc2)C(=O)C1 | 5 | 13 | 40* | -3 | 19 | 13
O=C(CCl)Nc1ccc(N2CCCCCC2)cc1 | -9 | 11 | 95* | -5 | -4 | -5
Cc1ccc(C(=O)NC(=C(Cl)Cl)S(=O)(=O)c2ccccc2)cc1 | -3 | -7 | 39* | -2 | 4 | 4
O=C(/C=C/c1ccc([N+](=O)[O-])cc1)/C=C/c1ccco1 | -22 | 43* | 31 | -13 | 14 | 5
CC(C)CN(C(=O)C1CCC1)c1c(N)n(Cc2ccccc2)c(=O)[nH]c1=O | 4 | -10 | / | -7 | / | /
CCOC(=O)N1CCN(C(=O)C2CC(=O)N(c3ccc(C)cc3)C2)CC1 (configuration not stated) | 8 | 9 | 4 | 3 | 1 | -2
CSCCC(NC(=O)COc1ccccc1)C(=O)N1CCN(C(C)=O)CC1 (configuration not stated) | 4 | 0 | 4 | 3 | 2 | 13
O=c1oc2c3c4c(cc2s1)CCCN4CCC3 | -42 | 11 | 51* | -25 | -16 | 6
Cc1cc2nc3c(=O)n(CCc4ccccc4)c(=O)[nH]c3nc2cc1N | -22 | 10 | 37* | -25 | -1 | -4
CCOc1cccc2sc(N(CCCN(C)C)C(=O)c3ccc(S(=O)(=O)N(CC)Cc4ccccc4)cc3)nc12 | 6 | 67* | 6 | 10 | -5 | 5
CC(C)(C)C(=O)[C@@H]1[C@@H]2C(=O)N(c3ccc4c(c3)OCCO4)C(=O)[C@@H]2C2c3ccccc3C=CN21 (some centres not stated) | -20 | 62* | 23 | -19 | 1 | -10
COc1cc2c(cc1OC)C(C1C(=O)CCCC1=O)N(C(=O)CCl)CC2 (configuration not stated) | -11 | -3 | 28 | -5 | 4 | -6
